Drawing on ChEMBL document CHEMBL3352439, “γ-Butyrolactone, cytochalasin, cyclic carbonate, eutypinic acid, and phenalenone derivatives from the soil fungus Aspergillus sp. PSU-RSPG185” (J Nat Prod, 2014), this text covers inhibition, Activity and IC50 for 4 compounds.

Active and inactive are the calls of the source. The rule behind the calls is not given here.

The test system of assay [1] is KB. Briefly: Cytotoxicity against human KB cells by colorimetric method. Type of assay: functional, cell-based. The method, boiled down:
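KB cells assayed by the method of O'Brien and coworkers; ellipticine as reference compound; IC50 derived.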

The test system of assay [2] is Plasmodium falciparum. Kind of assay: Antimalarial activity against multidrug-resistant Plasmodium falciparum K1 assessed as [3H]-hypoxanthine incorporation 24 to 42 hrs by scintillation counting analysis. Type of assay: functional, organism-based. The method, boiled down: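 Microculture radioisotope technique against multidrug-resistant K1 parasites; dihydroartemisinin as reference drug.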

Assay [3] relates to Mycobacterium tuberculosis. Kind of assay: Antimicrobial activity against Mycobacterium tuberculosis H37Ra assessed as growth inhibition by green fluorescent protein-based fluorescent detection. The format is functional, organism-based. In a few lines: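 Growth inhibition read by GFP-based fluorescence; isoniazid as reference drug; result reported as MIC.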
Assay [4] deals with Vero. Briefly: Cytotoxicity against african green monkey Vero cells by colorimetric method. Type of assay: cell-based. The settings on record: Chlorocebus sabaeus. The method, boiled down: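 Vero cells assayed by a colorimetric method; ellipticine as reference compound; IC50 derived.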

`COc1c(O)c2c3c(c(O)cc(C)c3c1O)C(=O)[C@](C)(C/C=C(\C)CC/C=C(\C)CC[C@@H](O)C(C)(C)O)C2=O`: the inhibition result in assay [1] is “inactive”. Moreover, the result in assay [2] and in assay [3] was inactive.
In the case of `C=C(C)C#Cc1cc(C(=O)O)ccc1O`, in assay [1], the inhibition result is “inactive”. Moreover, the outcome in assay [2] and in assay [3] was inactive.
Take `CC1=C[C@@H]2[C@H]3[C@H]([C@H](O)C(=O)[C@]24C(=O)N[C@@H](CC(C)C)[C@@H]4[C@@H]1C)[C@@H](O)CCC[C@]3(C)O`: the inhibition entry in assay [1] was “inactive”. Besides, the outcome in assay [2] and in assay [3] was inactive.
With `CO[C@@]1(C/C=C(\C)CC/C=C(\C)CC[C@@H](O)C(C)(C)O)C(=O)c2c(O)cc(C)c3c(O)c(C)c(O)c(c23)C1=O`, the results for the IC50 in assay [1] and in assay [4] were 48.4 µM and 34.2 µM, respectively. Moreover, the result in assay [2] and in assay [3] was inactive.

In general, IC50 refers to the midpoint of a concentration-inhibition curve.
